The text below walks through data of ChEMBL document CHEMBL3272249, “Esters of N-tert-butylarterenol. Long-acting new bronchodilators with reduced cardiac effects” (J Med Chem, 1976).

The test system of data set [1] is Canis familiaris. As to the kind of experiment: Cardiotoxicity in spontaneously respiring dog assessed as time of increase in heart rate at 4 to 8 mg/kg, iv relative to control. It is filed as toxicity, organism-based, Canis lupus familiaris. More on the design: dose 4-8 mg/kg, route intravenous. As to conditions: in vivo. In outline:
(§1)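 Anesthetized, spontaneously respiring dogs. Heart rate was taken from a lead II EKG, and blood pressure from the right femoral artery by transducer. The increase in heart rate (beats/min) was scored on a graded scale with more than 4 dogs per dose, and its duration was recorded. Drugs were dissolved fresh in distilled water, diluted in physiological saline and kept on ice.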

Data set [2] has as its system Canis familiaris. Kind of data set: Cardiotoxicity in spontaneously respiring dog assessed as time of increase in heart rate at 200 to 400 mg/kg, id relative to control. Type of data set: toxicity, organism-based, Canis lupus familiaris. More on the design: dose 200-400 mg/kg, route intraduodenal. As to conditions: in vivo, other. In outline:
as §1

The test system of data set [3] is Canis familiaris. As to the kind of experiment: Bronchodilator activity in dog assessed as time of inhibition of carbachol or histamine-induced bronchoconstriction at 4 to 8 mg/kg, iv relative to control. It is filed as functional, Canis lupus familiaris. Particulars: dose mg/kg 4-8. In outline: (§2)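 Dog airway model: anesthetized, cannulated via a nonbreathing valve, with airway pressure changes recorded after iv carbachol (2–4 μg/kg) or histamine diphosphate (20–50 μg/kg) challenge, each agonist in different animals. Compounds were given iv, intraduodenally or intratracheally from fresh aqueous stocks diluted in saline. Duration (h) of inhibition of induced bronchoconstriction was followed, and the two agonist datasets were pooled.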

The subject of data set [4] is Canis familiaris. Kind of data set: Bronchodilator activity in dog assessed as time of inhibition of carbachol or histamine-induced bronchoconstriction at 200 to 400 mg/kg, id relative to control. It is filed as functional, Canis lupus familiaris. Particulars: dose mg/kg 200-400; route intraduodenal. The gist of the method:
as §2

The subject of data set [5] is Canis familiaris. As to the kind of experiment: Bronchodilator activity in dog assessed as time of inhibition of carbachol or histamine-induced bronchoconstriction at 400 to 800 mg/kg, it relative to control. Type of data set: functional, Canis lupus familiaris. Particulars: dose mg/kg 400-800; route endotracheal. In outline: as §2
Data set [6] has as its system Canis familiaris. As to the kind of experiment: Cardiotoxicity in spontaneously respiring dog assessed as degree of increase in heart rate at 4 to 8 mg/kg, iv relative to control. It is filed as toxicity, organism-based, Canis lupus familiaris. More on the design: dose 4-8 mg/kg, route intravenous. Particulars: in vivo. In outline:
as §1

Data set [7] has as its system Canis familiaris. As to the kind of experiment: Cardiotoxicity in spontaneously respiring dog assessed as degree of increase in heart rate at 200 to 400 mg/kg, id relative to control. It is filed as toxicity, organism-based, Canis lupus familiaris. Also on record: dose 200-400 mg/kg, route intraduodenal. As to conditions: in vivo, other. In outline: as §1
Data set [8] concerns Canis familiaris. As to the kind of experiment: Bronchodilator activity in dog assessed as degree of inhibition of carbachol or histamine-induced bronchoconstriction at 4 to 8 mg/kg, iv relative to control. It is filed as functional, Canis lupus familiaris. Particulars: dose mg/kg 4-8. The gist of the method: (§3)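 Anesthetized dogs, trachea cannulated with a nonbreathing valve. Bronchoconstriction induced by iv carbachol (2–4 μg/kg) or histamine diphosphate (20–50 μg/kg) in separate animals, and airway pressure recorded by transducer. Drug stocks were made fresh in distilled water, diluted in saline and kept on ice. Read-out was percent inhibition of control constriction, averaged over at least three dogs per dose at the higher dose. Carbachol and histamine data were combined.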

For data set [9], the system named is Canis familiaris. As to the kind of experiment: Bronchodilator activity in dog assessed as degree of inhibition of carbachol or histamine-induced bronchoconstriction at 200 to 400 mg/kg, id relative to control. Type of data set: functional, Canis lupus familiaris. As to conditions: dose mg/kg 200-400; route intraduodenal. In outline:
as §3

For data set [10], the system named is Canis familiaris. Kind of data set: Bronchodilator activity in dog assessed as degree of inhibition of carbachol or histamine-induced bronchoconstriction at 400 to 800 mg/kg, it relative to control. It is filed as functional, Canis lupus familiaris. Particulars: dose mg/kg 400-800; route endotracheal. In outline:
as §3

The test system of data set [11] is Canis familiaris. As to the kind of experiment: Cardiotoxicity in spontaneously respiring dog assessed as time of increase in heart rate at 20 to 100 mg/kg, iv relative to control. Particulars: in vivo. Also on record: dose 20-100 mg/kg, route intravenous. It is filed as toxicity, organism-based, Canis lupus familiaris. The gist of the method: as §1
In data set [12] the test system is Canis familiaris. As to the kind of experiment: Bronchodilator activity in dog assessed as time of inhibition of carbachol or histamine-induced bronchoconstriction at 20 to 100 mg/kg, iv relative to control. It is filed as functional, Canis lupus familiaris. Particulars: dose mg/kg 20-100. The gist of the method:
as §2

The subject of data set [13] is Canis familiaris. As to the kind of experiment: Bronchodilator activity in dog assessed as time of inhibition of carbachol or histamine-induced bronchoconstriction at 50 to 100 mg/kg, id relative to control. Type of data set: functional, Canis lupus familiaris. Particulars: dose mg/kg 50-100; route intraduodenal. In outline: (§4)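 Anesthetized dogs with an airway cannula and a nonbreathing valve. Bronchoconstriction was induced by iv carbachol (2–4 μg/kg) or histamine diphosphate (20–50 μg/kg) and read as change in airway pressure by transducer. Each compound was tested against both agonists in different dogs, and the results were combined and averaged. Effect is % inhibition of control constriction, with at least three dogs per dose. Drugs were dissolved fresh in distilled water, diluted in saline and kept on ice.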

The test system of data set [14] is Canis familiaris. Kind of data set: Cardiotoxicity in spontaneously respiring dog assessed as degree of increase in heart rate at 20 to 100 mg/kg, iv relative to control. Type of data set: toxicity, organism-based, Canis lupus familiaris. Also on record: dose 20-100 mg/kg, route intravenous. As to conditions: in vivo. The gist of the method:
as §1

Data set [15] has as its system Canis familiaris. Kind of data set: Bronchodilator activity in dog assessed as degree of inhibition of carbachol or histamine-induced bronchoconstriction at 20 to 100 mg/kg, iv relative to control. Type of data set: functional, Canis lupus familiaris. Particulars: dose mg/kg 20-100. The gist of the method: as §3
Data set [16] concerns Canis familiaris. As to the kind of experiment: Bronchodilator activity in dog assessed as degree of inhibition of carbachol or histamine-induced bronchoconstriction at 50 to 100 mg/kg, id relative to control. Type of data set: functional, Canis lupus familiaris. As to conditions: dose mg/kg 50-100; route intraduodenal. The gist of the method:
as §3

In data set [17] the test system is Canis familiaris. Kind of data set: Bronchodilator activity in dog assessed as time of inhibition of carbachol or histamine-induced bronchoconstriction at 5 mg/kg, iv relative to control. Type of data set: functional, Canis lupus familiaris. In outline: as §4
Data set [18] deals with Canis familiaris. As to the kind of experiment: Bronchodilator activity in dog assessed as time of inhibition of carbachol or histamine-induced bronchoconstriction at 50 mg/kg, id relative to control. Particulars: route intraduodenal. It is filed as functional, Canis lupus familiaris. The gist of the method: as §4
In data set [19] the test system is Canis familiaris. As to the kind of experiment: Bronchodilator activity in dog assessed as degree of inhibition of carbachol or histamine-induced bronchoconstriction at 5 mg/kg, iv relative to control. Type of data set: functional. As to conditions: Canis lupus familiaris. In outline: as §3
Data set [20] concerns Canis familiaris. Kind of data set: Bronchodilator activity in dog assessed as degree of inhibition of carbachol or histamine-induced bronchoconstriction at 50 mg/kg, id relative to control. It is filed as functional. Particulars: Canis lupus familiaris, route intraduodenal. The gist of the method:
as §3

Bounds are passed on as bounds.

As to `CC(C)CC(=O)Oc1ccc([C@@H](O)CNC(C)(C)C)cc1OC(=O)CC(C)C.Cl`, the Time with Canis familiaris [1] is below 1 h; in the data set on Canis familiaris [2], below 3 h; in the data set with Canis familiaris [3] it was below 2 h; with Canis familiaris [4], 3 h; with Canis familiaris [5], below 2 h. Moreover, the Activity in the data set on Canis familiaris [6] came out at 20 beats/min; with Canis familiaris [7], 40 beats/min. The “inhibition (INH)” value is given as above 70% in the data set with Canis familiaris [8], 45% with Canis familiaris [9] and above 70% with Canis familiaris [10].
As for `CC(C)(C)NC[C@H](O)c1ccc(OC(=O)C(C)(C)C)c(OC(=O)C(C)(C)C)c1.Cl`, the Time with Canis familiaris [11] is below 2 h; in the data set on Canis familiaris [5] it was below 2 h; in the data set with Canis familiaris [12], 3 h; in the data set on Canis familiaris [13] it was 3 h. The Activity in the data set on Canis familiaris [14] is 20 beats/min. Further, the “inhibition (INH)” value is on record as 45% with Canis familiaris [10], above 70% with Canis familiaris [15] and above 70% in the data set with Canis familiaris [16].
As to `CC(C)(C)NC[C@H](O)c1ccc(OC(=O)C2(C)CC2)c(OC(=O)C2(C)CC2)c1.Cl`, the Time in the data set with Canis familiaris [17] is below 1 h; with Canis familiaris [18], 2 h. Moreover, the inhibition in vivo – broadly, the change of the read-out against control, counted positive when it falls – at 5 mg/kg in the data set on Canis familiaris [19] was found to be 45%. Also, in the data set on Canis familiaris [20], the inhibition in vivo at 50 mg/kg turned out to be 45%.
